Measured values reported in ChEMBL document CHEMBL4715748, “Synthesis and biological investigation of new equatorial (β) stereoisomers of 3-aminotropane arylamides with atypical antipsychotic profile” (Bioorg Med Chem, 2016).

Columns and labels:
D(2) dopamine receptor = D(2) dopamine receptor (Rattus norvegicus, UniProt P61169); experiment: Displacement of [3H] Spiperone from rat striatum dopamine D2 receptor measured after 30 mins by liquid scintillation counter method
Summary of the method: (§1)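 Competition binding in rat brain tissue membranes against D2, 5-HT1A and 5-HT2A sites; Ki reported as mean ± S.E.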

[1] = molecular target: T1, 5-hydroxytryptamine receptor 1A (Rattus norvegicus, UniProt P19327); experiment: Displacement of [3H]-8-OH-DPAT from rat cerebral cortex 5HT1A receptor measured after 15 mins by liquid scintillation counter method
T1 sequence (P19327 whole entry): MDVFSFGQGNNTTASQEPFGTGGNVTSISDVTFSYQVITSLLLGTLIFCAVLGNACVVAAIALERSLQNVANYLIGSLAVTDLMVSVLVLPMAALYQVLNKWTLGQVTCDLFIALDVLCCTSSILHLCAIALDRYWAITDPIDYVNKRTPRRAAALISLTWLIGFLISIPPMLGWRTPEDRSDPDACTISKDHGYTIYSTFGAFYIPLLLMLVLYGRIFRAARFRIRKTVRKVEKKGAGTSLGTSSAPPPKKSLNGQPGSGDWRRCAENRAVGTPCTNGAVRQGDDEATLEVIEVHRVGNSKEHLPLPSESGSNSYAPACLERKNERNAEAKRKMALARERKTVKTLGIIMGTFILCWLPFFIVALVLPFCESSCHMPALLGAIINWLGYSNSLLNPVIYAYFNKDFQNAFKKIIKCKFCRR

[2] = molecular target: 5-hydroxytryptamine receptor 2A (Rattus norvegicus, UniProt P14842); experiment: Displacement of [3H]-ketanserin from rat cerebral cortex 5HT2A receptor measured after 20 mins by liquid scintillation counter method; summary of the method: as §1
Chain of 5-hydroxytryptamine receptor 2A (P14842 whole entry): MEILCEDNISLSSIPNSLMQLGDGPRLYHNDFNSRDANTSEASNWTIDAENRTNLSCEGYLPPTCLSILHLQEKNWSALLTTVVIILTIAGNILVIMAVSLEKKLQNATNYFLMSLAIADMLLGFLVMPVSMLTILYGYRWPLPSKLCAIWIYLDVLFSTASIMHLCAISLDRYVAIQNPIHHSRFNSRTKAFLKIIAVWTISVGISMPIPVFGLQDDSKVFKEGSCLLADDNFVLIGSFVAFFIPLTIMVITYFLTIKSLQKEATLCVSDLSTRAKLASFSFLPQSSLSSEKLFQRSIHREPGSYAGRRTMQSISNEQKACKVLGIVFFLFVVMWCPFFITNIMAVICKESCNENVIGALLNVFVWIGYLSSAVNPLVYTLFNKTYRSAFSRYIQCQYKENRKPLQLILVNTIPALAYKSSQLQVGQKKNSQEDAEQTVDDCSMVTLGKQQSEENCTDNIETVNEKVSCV

[3] = Effect on body temperature in Swiss Albino mouse assessed as rectal body temperature at 20 mg/kg, ip measured after 30 mins by thermometer (reference value: 0.16 to 0.33 degreeC); type: ADME, organism-based; settings: in vivo, 0.5 h
[4] = molecular target: Dopamine D2 receptor and Serotonin 2a receptor (D2 and 5HT2a) (Rattus norvegicus) (UniProt P61169+P14842); experiment: Ratio of pKi for displacement of [3H]-ketanserin from rat cerebral cortex 5HT2A receptor measured after 20 mins by liquid scintillation counter method to pKi for displacement of [3H] Spiperone from rat striatum dopamine D2 receptor measured after 30 mins by liquid scintillation counter method
Chain of Dopamine D2 receptor and Serotonin 2a receptor (D2 and 5HT2a) (Rattus norvegicus) (P14842 whole entry, looked up): as the sequence (P14842 whole entry) above
Chain of Dopamine D2 receptor and Serotonin 2a receptor (D2 and 5HT2a) (Rattus norvegicus) (P61169 whole entry, looked up): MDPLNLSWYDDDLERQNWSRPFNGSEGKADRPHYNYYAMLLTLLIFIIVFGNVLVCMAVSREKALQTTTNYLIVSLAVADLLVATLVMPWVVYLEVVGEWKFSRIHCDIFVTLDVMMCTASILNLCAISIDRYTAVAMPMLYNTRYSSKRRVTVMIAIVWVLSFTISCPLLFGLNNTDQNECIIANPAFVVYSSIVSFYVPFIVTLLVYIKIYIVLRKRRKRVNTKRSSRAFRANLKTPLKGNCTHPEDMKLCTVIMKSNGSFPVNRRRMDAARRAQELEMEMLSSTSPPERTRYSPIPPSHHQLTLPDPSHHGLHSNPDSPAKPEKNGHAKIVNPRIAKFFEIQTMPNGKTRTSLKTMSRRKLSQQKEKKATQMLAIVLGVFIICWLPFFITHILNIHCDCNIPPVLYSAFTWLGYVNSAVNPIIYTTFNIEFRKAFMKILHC
Summary of the method: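 Ratio of pKi values, 5-HT2A over D2, computed from competition radioligand binding in rat brain tissue.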

[5] = Effect on 8-OH-DPAT-induced lower lip retraction in Wistar rat at 20 mg/kg, ip pretreated with compound for 45 mins followed by 8-OH-DPAT challenge and measured after 15 mins (reference value: 2.7 to 2.8); type: functional; settings: time 60 min, 1 h
[6] = Effect on body temperature in Swiss Albino mouse assessed as rectal body temperature at 20 mg/kg, ip measured after 90 mins by thermometer (reference value: 0.18 to 0.63 degreeC); type: ADME, organism-based; settings: in vivo, 1.5 h
Mus musculus [7] = experiment: Antipsychotic activity Swiss Albino mouse assessed as inhibition of DOI-induced head twitching by measuring number of episodes at 10 mg/kg, ip administered 30 mins prior to DOI stimulation (reference value: 19.63 to 19.88); type: functional; settings: 0.5 h
Summary of the method: (§2)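 Male Albino Swiss mice (24–28 g) were habituated to sawdust-lined cages 20 min before the first treatment. Compounds were suspended in 1% aqueous Tween 80 and given i.p. 30 min before (±)-DOI, 2.5 mg/kg i.p. in aqueous solution. Head twitches were counted blind over 20 min, n=8 per group, mean ± SEM, one-way ANOVA with Dunnett's test.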

Mus musculus [8] = experiment: Effect on 8-OH-DPAT-induced hypothermia in Swiss albino mouse assessed as change in rectal body temperature at 20 mg/kg, ip pretreated with compound for 45 mins followed by 8-OH-DPAT challenge and measured after 60 min by thermometer (reference value: -0.66 to -0.5 degreeC); type: functional, organism-based; settings: time 105.0 min
[9] = Effect on body temperature in Swiss Albino mouse assessed as rectal body temperature at 10 mg/kg, ip measured after 60 mins by thermometer (reference value: 0.33 to 0.61 degreeC); type: ADME, organism-based; settings: in vivo, 1 h
Mus musculus [10] = experiment: Antipsychotic activity Swiss Albino mouse assessed as inhibition of DOI-induced head twitching by measuring number of episodes at 2.5 mg/kg, ip administered 30 mins prior to DOI stimulation (reference value: 19.63 to 19.88); type: functional; settings: 0.5 h; summary of the method: as §2
Mus musculus [11] = experiment: Effect on 8-OH-DPAT-induced hypothermia in Swiss albino mouse assessed as change in rectal body temperature at 20 mg/kg, ip pretreated with compound for 45 mins followed by 8-OH-DPAT challenge and measured after 15 min by thermometer (reference value: -1.82 to -1.66 degreeC); type: functional, organism-based; settings: time 60.0 min
Mus musculus [12] = experiment: Effect on 8-OH-DPAT-induced hypothermia in Swiss albino mouse assessed as change in rectal body temperature at 20 mg/kg, ip pretreated with compound for 45 mins followed by 8-OH-DPAT challenge and measured after 45 min by thermometer (reference value: -1.04 to -0.78 degreeC); type: functional, organism-based; settings: time 90.0 min
[13] = Effect on body temperature in Swiss Albino mouse assessed as rectal body temperature at 10 mg/kg, ip measured after 120 mins by thermometer (reference value: 0.15 to 1.11 degreeC); type: organism-based; settings: in vivo, 2 h
Mus musculus [14] = experiment: Effect on 8-OH-DPAT-induced hypothermia in Swiss albino mouse assessed as change in rectal body temperature at 20 mg/kg, ip pretreated with compound for 45 mins followed by 8-OH-DPAT challenge and measured after 30 min by thermometer (reference value: -1.36 to -1.12 degreeC); type: functional, organism-based; settings: time 75.0 min
[15] = Effect on body temperature in Swiss Albino mouse assessed as rectal body temperature at 10 mg/kg, ip measured after 30 mins by thermometer (reference value: 0.16 to 0.33 degreeC); type: organism-based; settings: in vivo, 0.5 h
[16] = Effect on body temperature in Swiss Albino mouse assessed as rectal body temperature at 10 mg/kg, ip measured after 90 mins by thermometer (reference value: 0.18 to 0.63 degreeC); type: ADME, organism-based; settings: in vivo, 1.5 h
Mus musculus [17] = experiment: Effect on 8-OH-DPAT-induced hypothermia in Swiss albino mouse assessed as change in rectal body temperature at 10 mg/kg, ip pretreated with compound for 45 mins followed by 8-OH-DPAT challenge and measured after 15 min by thermometer (reference value: -1.82 to -1.66 degreeC); type: functional, organism-based; settings: time 60.0 min
[18] = Effect on body temperature in Swiss Albino mouse assessed as rectal body temperature at 20 mg/kg, ip measured after 60 mins by thermometer (reference value: 0.33 to 0.61 degreeC); type: ADME, organism-based; settings: in vivo, 1 h
[19] = Half life in pooled human liver microsomes assessed as parent compound remaining at 2.5 uM measured up to 45 mins in presence of NADPH by LC-MS analysis; type: ADME, Microsome
Summary of the method: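 Compound at 2.5 μM (added from 100 μM stock in 50/50 acetonitrile/water) with 1 mg/mL pooled human liver microsomes and 250 μM NADPH in 0.1 M potassium phosphate pH 7.4 at 37 °C after 5-min preincubation. Sampled at 5, 10, 15, 30, 45 min into ice-cold acetonitrile with atropine internal standard; parent quantified by LC-MS (ESI+, [M+H]+); no-NADPH controls; half-time derived.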

Mus musculus [20] = experiment: Effect on 8-OH-DPAT-induced hypothermia in Swiss albino mouse assessed as change in rectal body temperature at 10 mg/kg, ip pretreated with compound for 45 mins followed by 8-OH-DPAT challenge and measured after 60 min by thermometer (reference value: -0.66 to -0.5 degreeC); type: functional, organism-based; settings: time 105.0 min
Mus musculus [21] = experiment: Effect on 8-OH-DPAT-induced hypothermia in Swiss albino mouse assessed as change in rectal body temperature at 10 mg/kg, ip pretreated with compound for 45 mins followed by 8-OH-DPAT challenge and measured after 45 min by thermometer (reference value: -1.04 to -0.78 degreeC); type: functional, organism-based; settings: time 90.0 min
[22] = Effect on 8-OH-DPAT-induced lower lip retraction in Wistar rat at 10 mg/kg, ip pretreated with compound for 45 mins followed by 8-OH-DPAT challenge and measured after 15 mins (reference value: 2.7 to 2.8); type: functional; settings: time 60 min, 1 h
Mus musculus [23] = experiment: Antipsychotic activity Swiss Albino mouse assessed as inhibition of DOI-induced head twitching by measuring number of episodes at 5 mg/kg, ip administered 30 mins prior to DOI stimulation (reference value: 19.63 to 19.88); type: functional; settings: 0.5 h; summary of the method: as §2
[24] = Effect on body temperature in Swiss Albino mouse assessed as rectal body temperature at 20 mg/kg, ip measured after 120 mins by thermometer (reference value: 0.15 to 1.11 degreeC); type: ADME, organism-based; settings: in vivo, 2 h
Mus musculus [25] = experiment: Effect on 8-OH-DPAT-induced hypothermia in Swiss albino mouse assessed as change in rectal body temperature at 10 mg/kg, ip pretreated with compound for 45 mins followed by 8-OH-DPAT challenge and measured after 30 min by thermometer (reference value: -1.36 to -1.12 degreeC); type: functional, organism-based; settings: time 75.0 min

Chain of D(2) dopamine receptor (P61169 whole entry): as the sequence (P61169 whole entry, looked up) above

| SMILES | Ki (D(2) dopamine receptor) | Ki [1] | Ki [2] | deltaT [3] | Ratio pKi [4] | Activity [5] | deltaT [6] | Activity (Mus musculus [7]) | deltaT (Mus musculus [8]) | deltaT [9] | Activity (Mus musculus [10]) | deltaT (Mus musculus [11]) | deltaT (Mus musculus [12]) | deltaT [13] | deltaT (Mus musculus [14]) | deltaT [15] | deltaT [16] | deltaT (Mus musculus [17]) | deltaT [18] | half-life at 2.5 µM [19] | other results |
| --- | --- | --- | --- | --- | --- | --- | --- | --- | --- | --- | --- | --- | --- | --- | --- | --- | --- | --- | --- | --- | --- |
| O=C(NC1CC2CCC(C1)N2Cc1ccncc1)c1ccc2ccccc2c1 (stereo unspecified) | 2.7 µM | 2.3 µM | 1.12 µM | – | – | – | – | – | – | – | – | – | – | – | – | – | – | – | – | – | – |
| O=C(NC1CC2CCC(C1)N2Cc1ccc(C(F)(F)F)cc1)c1ccc2ccccc2c1 (stereo unspecified) | 0.629 µM | 2 µM | > 10 µM | – | – | – | – | – | – | – | – | – | – | – | – | – | – | – | – | – | – |
| O=C(NC1CC2CCC(C1)N2Cc1ccccc1Cl)c1ccc2ccccc2c1 (stereo unspecified) | 0.0348 µM | 0.158 µM | 0.397 µM | -0.36 °C | 0.86 | 2 | 0.44 °C | 10.75 | -1.53 °C | 0.96 °C | 20 | -2 °C | -2.18 °C | 1.34 °C | -2.12 °C | 0 °C | 0.84 °C | -0.97 °C | 0.44 °C | 33 min | deltaT (Mus musculus [20]): -0.12 °C; deltaT (Mus musculus [21]): -0.62 °C; Activity [22]: 2.5; Activity (Mus musculus [23]): 14.75; deltaT [24]: 1.39 °C; deltaT (Mus musculus [25]): -1.17 °C |
| COc1ccc(CN2C3CCC2CC(NC(=O)c2ccc4ccccc4c2)C3)cc1 (stereo unspecified) | 0.0006 µM | 2.6 µM | 0.92 µM | – | – | – | – | – | – | – | – | – | – | – | – | – | – | – | – | – | – |
| O=C(NC1CC2CCC(C1)N2Cc1ccccc1F)c1ccc2ccccc2c1 (stereo unspecified) | 0.715 µM | 0.365 µM | 0.106 µM | – | – | – | – | – | – | – | – | – | – | – | – | – | – | – | – | – | – |
| COc1cccc(CN2C3CCC2CC(NC(=O)c2ccc4ccccc4c2)C3)c1 (stereo unspecified) | 0.0257 µM | 0.213 µM | 0.663 µM | -0.1 °C | 0.81 | 2.5 | 0.81 °C | 9.88 | -0.97 °C | 0.03 °C | 16.63 | -1.25 °C | -1.33 °C | 0.7 °C | -1.65 °C | -0.03 °C | 0.17 °C | -1.52 °C | 0.57 °C | 42.9 min | deltaT (Mus musculus [20]): -0.6 °C; deltaT (Mus musculus [21]): -0.87 °C; Activity [22]: 2.4; Activity (Mus musculus [23]): 14.25; deltaT [24]: 1.26 °C; deltaT (Mus musculus [25]): -1.32 °C |
| O=C(NC1CC2CCC(C1)N2Cc1ccccn1)c1ccc2ccccc2c1 (stereo unspecified) | 2.2 µM | 0.315 µM | 0.589 µM | – | – | – | – | – | – | – | – | – | – | – | – | – | – | – | – | – | – |
| O=C(NC1CC2CCC(C1)N2Cc1ccccc1Br)c1ccc2ccccc2c1 (stereo unspecified) | 0.0228 µM | 0.196 µM | 0.136 µM | – | – | – | – | – | – | – | – | – | – | – | – | – | – | – | – | – | – |
| COc1ccccc1CN1C2CCC1CC(NC(=O)c1ccc3ccccc3c1)C2 (stereo unspecified) | 0.0769 µM | 0.0825 µM | 0.919 µM | -0.34 °C | 0.85 | 2 | 0.16 °C | 8.25 | -0.65 °C | 0.44 °C | 16.25 | -1.47 °C | -0.92 °C | 0.26 °C | -1.37 °C | 0.23 °C | 0.63 °C | -1.37 °C | 0.01 °C | 41.3 min | deltaT (Mus musculus [20]): -1.08 °C; deltaT (Mus musculus [21]): -1.45 °C; Activity [22]: 2.5; Activity (Mus musculus [23]): 12.25; deltaT [24]: -0.26 °C; deltaT (Mus musculus [25]): -1.77 °C |
